How the values were obtained:
[1] = test system: Trypanosoma cruzi; assay: Antitrypanosomal activity against bloodstream forms of Trypanosoma cruzi Y isolated from parasite infected Albino Swiss mouse assessed as induction of parasite lysis incubated for 24 hrs by Neubauer chamber based cell counting method; format: functional, organism-based
Procedure, shortened: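 Bloodstream trypomastigotes were taken from infected mice at peak parasitemia by differential centrifugation and resuspended at 10x10^6 cells/mL in DMES medium. They were mixed 1:1 with compound at twice the final concentration, with DMSO final ≤0.1%, and incubated at 37°C for 24 h. Benznidazole was the control. Counts were made in a Neubauer chamber, giving IC50/24 h as the concentration causing 50% parasite lysis.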

[2] = Cytotoxicity against Swiss albino mouse peritoneal macrophages after 24 hrs by PrestoBlue dye based assay; format: cell-based, Peritoneal macrophage; settings: read-out: LC50
[3] = Selectivity index, ratio of LC50 for cytotoxicity against Swiss albino mouse peritoneal macrophages to IC50 for Antitrypanosomal activity against bloodstream forms of Trypanosoma cruzi Y isolated from parasite infected Albino Swiss mouse; format: toxicity; settings: read-out: Ratio LC50/IC50
[4] = test system: Trypanosoma cruzi; assay: Potency index, ratio of juglone IC50 to compound IC50 for antitrypanosomal activity against bloodstream forms of Trypanosoma cruzi Y isolated from parasite infected Albino Swiss mouse; format: functional

Row | SMILES | IC50 [1] [µM] | CC50 at 24 h [2] [µM] | selectivity ratio [3] | Ratio [4]
1 | O=C1C=CC(=O)C([Se]c2ccccc2)=C1 | 16 | 13.8 | 0.86 | 
2 | O=C1C=CC(=O)c2c1cccc2-c1ccccc1 | 1.24 | 12.7 | 10.2 | 5.2
3 | COc1c(I)ccc2c1C(=O)C=CC2=O | 1.35 | 13.3 | 9.8 | 
4 | Nc1c(I)ccc2c1C(=O)C=CC2=O | 0.56 | 13.1 | 23.4 | 
5 | CC1=C(C)C(=O)C(I)=CC1=O | 10.1 | 15.4 | 1.5 | 
6 | O=C1C=CC(=O)c2c(I)cccc21 | 0.59 | 11.5 | 19.5 | 
7 | O=C1C=C(I)C(=O)C(Cl)=C1Cl | 27 | > 100 | > 4.7 | 
8 | O=C1C=C([Se]c2ccccc2)C(=O)C=C1[Se]c1ccccc1 | 83.4 | > 100 | > 1.2 | 
9 | O=C1C=CC(=O)C(Br)=C1 | 21.5 | 34.4 | 1.6 | 
10 | CC(=O)Oc1cccc2c1C(=O)C=CC2=O | 0.16 |  |  | 
11 | O=C1C=CC(=O)c2c(/C=C/c3ccccc3)cccc21 | 0.19 | 11.9 | 62.5 | 
12 | COc1cc2c(c(I)c1OC)C(=O)C=CC2=O | 1.62 | 12.2 | 7.5 | 
13 | Cc1cc(I)c2c(c1)C(=O)C=CC2=O | 0.49 | 12.1 | 24.7 | 
14 | O=C1C=CC(=O)c2c(O)c(I)cc(I)c21 | 24.8 | > 100 | > 5.1 | 
15 | CCOC(=O)/C=C/c1cccc2c1C(=O)C=CC2=O | 6.03 | 12.7 | 2.1 | 
16 | CC(C)(C)C1=CC(=O)C(Br)=CC1=O | 14.1 | 42.3 | 3 | 
17 | COc1ccc(I)c2c1C(=O)C=CC2=O | 3.54 | 13.6 | 3.8 | 
18 | COc1cccc2c1C(=O)C=CC2=O | 1.02 |  |  | 
19 | O=C1C(Br)=C(Br)C(=O)c2c(I)cccc21 | 2.25 | 11.8 | 5.3 | 
20 | COc1ccc2c(c1I)C(=O)C=CC2=O | 1.17 | 14.2 | 12.1 | 

Row | SMILES | IC50 [1] [µM] | CC50 at 24 h [2] [µM] | selectivity ratio [3] | Ratio [4]
21 | CC1=CC(=O)c2c(O)cccc2C1=O [PLUMBAGIN] | 1.38 |  |  | 
22 | CC1=CC(=O)c2c(ccc(I)c2O)C1=O | 0.99 | 15.7 | 15.8 | 
23 | O=C(Cn1ccnc1[N+](=O)[O-])NCc1ccccc1 [BENZNIDAZOLE] | 9.68 | > 4000 | > 413 | 
24 | CC(C)(C)C1=CC(=O)C(I)=CC1=O | 12.8 | 35.9 | 2.8 | 
25 | O=C1C=CC(=O)c2c(I)ccc(I)c21 | 0.22 | 12.9 |  | 
26 | COC1=C(I)C(=O)C=CC1=O | 23.9 | 32.6 | 1.4 | 
27 | O=C1C=C(Br)C(=O)C(Cl)=C1Cl | 15.4 | > 100 | > 6.5 | 
28 | O=C1C=CC(=O)c2c(O)cccc21 [JUGLONE] | 6.51 |  |  | 
29 | COC1=C(I)C(=O)C(I)=C(OC)C1=O | 1.94 | 27.7 |  | 
30 | O=C1C(Cl)=C(Cl)C(=O)c2c(I)cccc21 | 7.26 | 27.8 | 3.8 | 
31 | O=C1C=C(I)C(=O)c2ccccc21 | 1.79 | 14.7 | 8.2 | 
32 | O=C1C=CC(=O)c2c1ccc(I)c2O | 42 | > 100 | > 4.6 | 
33 | O=C1C=CC(=O)C(I)=C1 | 60.6 | 86 |  | 
34 | COc1c(I)ccc2c1C(=O)C=C(C)C2=O | 4.06 | 24.7 | 6.1 | 
35 | COC(=O)c1ccc(I)c2c1C(=O)C=CC2=O | 1.61 | 13.9 | 8.7 | 
36 | CC(=O)Oc1cccc2c1C(=O)C(Br)=CC2=O | 0.85 |  |  | 
37 | O=C1C=C(Br)C(=O)c2ccccc21 [2-Bromo-1,4-naphthoquinone] | 1.37 |  |  | 
38 | O=C1C=CC(=O)c2c(C#Cc3ccccc3)cccc21 | 2.2 | 12.5 | 5.7 | 
39 | O=C1C(Br)=CC(=O)c2c(I)cccc21 | 1.38 | 12.2 | 8.8 | 4.7
40 | O=C1C=C([Se]c2ccccc2)C(=O)c2ccccc21 | 1.13 | 12.7 | 11.2 | 
